The data set is described as follows: Toxicity liver stage against HepG2, at 10uM. To be noted: human, HepG2-A16-CD81EGFP cells; read-out: INHIBITION
The format is cell-based. More on the design: test concentration 10 uM, cell line HepG2-A16-CD81EGFP. The method in brief:
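Uninfected HepG2-A16-CD81EGFP cells, 3 × 10^3 per well, 1536-well, plated on prespotted compound at 10 μM final, parasite-free screening media added to match infected plates; puromycin 10 μM positive, DMSO 0.5% negative; run in parallel with 48 h PbLuc assay at 37 °C, 5% CO2; viability by CellTiter-Glo luminescence, normalized to controls.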
`CC(C)(C)c1ccc(C2(C(=O)NCCS(C)(=O)=O)CC2)cc1`: the cytotoxicity at 10 µM came out at 2.91%.

In the case of `N#CCCN(Cc1cccnc1)C(=O)c1ccc(OCC2CC2)cc1`, the cytotoxicity at 10 µM was -8.17%.

Take `O=C(NCC1(c2ccc(F)cc2)CC1)N1CCC2(CCOC2)C1` (stereo unspecified): the cytotoxicity at 10 µM was -6.72%.

In the case of `O=C(c1ccccn1)N1CCN(c2ccc(-n3cccc3)nn2)CC1`, the cytotoxicity at 10 µM is -13.7%.

In the case of `CC(C)N[C@@H]1CO[C@H](CNC(=O)c2cccs2)[C@H]1O`, the cytotoxicity at 10 µM is -3.65%.

Consider `Cc1ccc(N2CCCN(C(=O)CC3C=CCC3)CC2)nn1` (stereo unspecified), for which the cytotoxicity at 10 µM was -9.2%.

As to `COCc1cccc(S(=O)(=O)Nc2ncc(C)s2)c1`, the cytotoxicity at 10 µM was -8.13%.

As for `COC(=O)CNC(=O)c1ccn(-c2ccc(Cl)c(Cl)c2)n1`, the cytotoxicity at 10 µM was -8.77%.

Turning to `CC(C)c1nccn1-c1cccc(C2CCN(C)CC2)n1`, the cytotoxicity at 10 µM is 0.307%.

Consider `O=C(CN1CCOCC1)Nc1ccc(C(F)(F)F)cc1Cl`, for which the cytotoxicity at 10 µM was 4.72%.

Take `C=Cc1cccc(CN2C[C@@H]3CC[C@H]2CN(Cc2c(C)noc2C)C3)c1`: the cytotoxicity at 10 µM was -6.58%.

Turning to `CN(C)S(=O)(=O)N1CC[C@]2(O)CCN(CCc3cccc(F)c3)C[C@@H]2C1`, the cytotoxicity at 10 µM is -3.38%.

Take `O=C(NCc1ccco1)[C@H]1C[C@@H]2CCN(c3cccc(F)c3)C[C@H]2O1`: the cytotoxicity at 10 µM worked out at 8.68%.

For `COc1ccccc1C(=O)N1CCC(O)(c2cccc(C)c2C)CC1`, the cytotoxicity at 10 µM came out at 12.1%.

For `CN(Cc1nnn(CC2CC2)n1)C(=O)c1ccccc1`, the cytotoxicity at 10 µM was determined as 0.889%.

On to `CC(O)CN1CCN(C(=O)CN(C)c2ccc(Cl)cn2)CC1` (stereo unspecified), for which the cytotoxicity at 10 µM is -1.95%.

`O=C(O)c1c(-c2ccncc2)ncc2c1CCN(CC1CCOC1)C2` (stereo unspecified): the cytotoxicity at 10 µM was -100%.

Take `O=C(O)C(c1cccc2c1OCC2)N1CCC(N2CCCC2)CC1` (stereo unspecified): the cytotoxicity at 10 µM is 8.12%.

On to `COC[C@@H]1CCC[C@@]12CN(Cc1ccco1)CCO2`, for which the cytotoxicity at 10 µM was found to be 2.03%.

On to `CC(C)CNC(=O)[C@H]1C[C@H]2CN(Cc3cccnc3)C[C@@H]1O2`, for which the cytotoxicity at 10 µM was -1.16%.

Consider `CCCN1CCCn2nc(CNC(=O)CCc3scnc3C)cc2C1`, for which the cytotoxicity at 10 µM is 1.47%.

Consider `CC(C)OCc1ncn2c1CN(Cc1nccs1)CCC2`, for which the cytotoxicity at 10 µM is -83.6%.

`NC(=O)C1CCN(C(=O)NCc2csc(Br)c2)CC1`: the cytotoxicity at 10 µM was -18%.

On to `Cc1nn(C)c(C)c1NC(=O)CCn1ncc2ccccc21`, for which the cytotoxicity at 10 µM was determined as 10.8%.

As for `CCOc1ccc(N2CCCN=C2NC(=O)c2cccc(OC)c2)cc1`, the cytotoxicity at 10 µM was 5.2%.

In the case of `COc1cc(C(C)=O)ccc1SCC(=O)Nc1ccccn1`, the cytotoxicity at 10 µM was 11.7%.

As for `Cn1ccnc1SCCNC(=O)CC1CCc2ccccc21` (stereo unspecified), the cytotoxicity at 10 µM is -3.05%.

For `Cc1cc(N2CCOC(c3ccc(N(C)C)cn3)C2)nc(N)n1` (stereo unspecified), the cytotoxicity at 10 µM was determined as 5.62%.

With `NC(=O)C1CN(C(=O)NCC2(c3ccc(F)cc3)CCC2)CCO1` (stereo unspecified), the cytotoxicity at 10 µM is -5.07%.

In the case of `NC(=O)NCC(=O)N1C[C@@H]2CC[C@H]1CN(Cc1ccccc1)C2`, the cytotoxicity at 10 µM is -13.4%.

On to `Cc1cc(NC(=O)C(C)Nc2cccc(COCc3ccco3)c2)on1` (stereo unspecified), for which the cytotoxicity at 10 µM was -2.41%.

On to `N#Cc1cc(F)ccc1CN1CCCCC1Cn1cccn1` (stereo unspecified), for which the cytotoxicity at 10 µM was -2.93%.

In the case of `O=C(c1cc(-c2cccs2)cs1)N1CCSCC1`, the cytotoxicity at 10 µM is 10.4%.

As for `Cc1ccc(Cl)c(C)c1NC(=O)N1CCCN(Cc2ccccn2)CC1`, the cytotoxicity at 10 µM came out at 0.617%.

For the molecule `Cc1ncc(C)c(N2CCC(Cc3ccc(Cl)cc3)(C(=O)O)CC2)n1`, the cytotoxicity at 10 µM is -6.28%.

Take `CNC(=O)c1n[nH]c2c1C(c1cccc3nsnc13)CC(=O)N2` (stereo unspecified): the cytotoxicity at 10 µM is -13%.

As to `CCCNC(=O)CCNC(=O)N1CCc2c(F)ccc(F)c2C1`, the cytotoxicity at 10 µM was -9.91%.

`Cc1ccc(N2C[C@@H]3CN(Cc4csc(C)n4)CCO[C@@H]3C2)nn1`: the cytotoxicity at 10 µM came to 7.64%.

Regarding `Cn1nc(CNC(=O)C2COc3ccccc3O2)cc1C1CC1` (stereo unspecified), the cytotoxicity at 10 µM stood at 7.52%.

Turning to `C=C(C)COc1ccccc1NC(=O)N1CCCCC1CO` (stereo unspecified), the cytotoxicity at 10 µM was -8.06%.

`COc1ncccc1CN1C[C@H](C(=O)N2CCCO2)[C@@H]2CCO[C@@H]2C1`: the cytotoxicity at 10 µM worked out at 11.2%.

For the molecule `CC(C)(C)n1nc(C(=O)NC2CCN(CC(N)=O)CC2)cc1C1CC1`, the cytotoxicity at 10 µM came out at 0.196%.

With `CC(CNC(=O)c1ccc(Cl)cc1I)N1CCCC1` (stereo unspecified), the cytotoxicity at 10 µM was -5.69%.

On to `CN(C)CCNC(=O)CCn1ncc2c(Cl)cccc21`, for which the cytotoxicity at 10 µM turned out to be 5.92%.

For the molecule `Cn1cc(C2=NOC(C(=O)NC3(c4cccc(F)c4)CCCC3)C2)cn1` (stereo unspecified), the cytotoxicity at 10 µM turned out to be 1.53%.

In the case of `CCc1nc2ccccc2n1C(CC)C(=O)N(C)CCc1noc(C)n1` (stereo unspecified), the cytotoxicity at 10 µM was determined as 3.02%.

`COCC(=O)N1CC(=O)c2sc(Nc3ccc(F)cc3F)nc2C1`: the cytotoxicity at 10 µM is -7.02%.

As for `Cc1ccc(N2CC[C@@H]3[C@@H]2CCN3C(=O)c2cscn2)nn1`, the cytotoxicity at 10 µM amounted to 5.38%.

For `CC(Cn1cccn1)NCc1csc(COc2ccccc2)n1` (stereo unspecified), the cytotoxicity at 10 µM is -8.51%.

Regarding `CC(COCC(F)(F)F)NC(=O)c1ccc(-c2ccco2)[nH]c1=O` (stereo unspecified), the cytotoxicity at 10 µM was -20.1%.

In the case of `Fc1ccc(-c2nnc(CNC3CCc4ncnn4C3)o2)cc1` (stereo unspecified), the cytotoxicity at 10 µM is -3.67%.

Take `O=C(CN1CCN(CCO)CC1)NCCc1c(F)cccc1F`: the cytotoxicity at 10 µM was -9.83%.

As for `Cc1nc(CN2CCC(CNC(=O)C3(C#N)CCCC3)CC2)oc1C`, the cytotoxicity at 10 µM was determined as 1.29%.

Consider `Cc1nn(C)cc1C(=O)NCc1csc(C2CC2)n1`, for which the cytotoxicity at 10 µM was -4.1%.

For the molecule `COc1ccc(Cc2ncc3c(n2)CN(C(=O)CCO)C3)cc1`, the cytotoxicity at 10 µM stood at 2.37%.

As for `COc1ccc(CCN2CC(n3nc(C)cc3C)C2)cc1`, the cytotoxicity at 10 µM was -9.12%.

As to `O[C@]12CCNC[C@H]1CN(c1nccc3ccccc13)CC2`, the cytotoxicity at 10 µM is 12.3%.

On to `CCn1nc(CC(C)C)cc1C(=O)NCCS(=O)(=O)N(C)C`, for which the cytotoxicity at 10 µM is 11.2%.

Take `Cc1cn(Cc2nc(CC(C)C)nn2-c2ccccn2)c(=O)[nH]c1=O`: the cytotoxicity at 10 µM is -8.66%.

Take `CCc1nccn1-c1cncc(C2CCCN2CC(=O)N2CCCC2)n1` (stereo unspecified): the cytotoxicity at 10 µM was 0.193%.

With `CCOCC1(CNCc2cc(O)c3cc(C)ccc3n2)CC1`, the cytotoxicity at 10 µM was -9.19%.

Take `Cc1ccc(OCC2CCCN(Cc3ccc(CO)o3)C2)cc1` (stereo unspecified): the cytotoxicity at 10 µM worked out at 5.66%.

As to `CCN(C)CC1CCN(S(=O)(=O)c2cc(C)c(F)cc2Cl)C1` (stereo unspecified), the cytotoxicity at 10 µM is -8.38%.

Turning to `CCc1nnc(SCc2cc(=O)n3c4c(sc3n2)CCCC4)[nH]1`, the cytotoxicity at 10 µM is -3.91%.

Regarding `Cc1cc(NCc2ccccc2)nc2[nH]nc(N)c12`, the cytotoxicity at 10 µM is -44%.

As for `O=C(Cc1c(F)cccc1F)N1CCN(CC(=O)N2CCCC2)CC1`, the cytotoxicity at 10 µM was 4.57%.

Regarding `COCCN1C(=O)CCC12CCCN(Cc1ccccc1F)C2` (stereo unspecified), the cytotoxicity at 10 µM is 3.64%.

For `CC[C@@]1(O)CCN(C(=O)CCc2cnn(C)c2)C[C@H]1O`, the cytotoxicity at 10 µM is -0.634%.

`O=C1CC(N(C(=O)c2ccc3[nH]c4c(c3c2)CCCC4)C2CC2)C(=O)N1` (stereo unspecified): the cytotoxicity at 10 µM was -3.79%.

Regarding `Cc1ccc(-c2nc(CN3CCCC(Cn4cncn4)C3)cs2)o1` (stereo unspecified), the cytotoxicity at 10 µM is -22.2%.

For `N#CCCSc1nnc(Cc2ccccc2F)o1`, the cytotoxicity at 10 µM was -11.7%.

For the molecule `COc1ccc(C(=O)NCCNC(=O)c2scnc2Cl)cc1`, the cytotoxicity at 10 µM is -16.8%.

Take `Cc1nn(C)c(Cl)c1CNCc1ccc(OCC(N)=O)cc1`: the cytotoxicity at 10 µM worked out at 1.08%.

Take `Cc1ccc2nc(C)cc(C(=O)N[C@H]3COC[C@@H]3N3CCOCC3)c2c1`: the cytotoxicity at 10 µM is -42.2%.

Turning to `CN(C)C(=O)NC1COC2(CCN(Cc3nccn3C)CC2)C1` (stereo unspecified), the cytotoxicity at 10 µM is 9.48%.

`O=C(C(CNCc1cccnc1)c1ccccc1)N1CCOCC1` (stereo unspecified): the cytotoxicity at 10 µM stood at 2.49%.

`COc1ccc(OCCN(C)c2cc(C)nc(N)n2)cc1`: the cytotoxicity at 10 µM was determined as 49.5%.

As for `O=C(C1CC1)N1CCC2(CC1)CNCc1ccccc12`, the cytotoxicity at 10 µM is 1.79%.

`Cc1cccc2cc(C(=O)N3CCC(F)(F)CC3)n(C)c12`: the cytotoxicity at 10 µM was determined as 3.76%.

Consider `COc1nc2ccccc2cc1CN1CCCC(CNC(C)=O)C1` (stereo unspecified), for which the cytotoxicity at 10 µM came to 1.9%.

Take `COCC(=O)NCc1cccc(Br)c1`: the cytotoxicity at 10 µM was -4.2%.

For `CCc1ccsc1C(=O)N1CCN(CC(C)O)CC1` (stereo unspecified), the cytotoxicity at 10 µM is -33.1%.

Consider `CCCN1CCCCCC1Cc1c(C(=O)NC)sc2ccccc12` (stereo unspecified), for which the cytotoxicity at 10 µM turned out to be 8.53%.

Regarding `c1ccc(Cc2noc(-c3ccc(NCC4COCCO4)nc3)n2)cc1` (stereo unspecified), the cytotoxicity at 10 µM turned out to be 6.42%.

As for `O=c1[nH][nH]cc1-c1ccnc(NCCN2CCCCC2)n1`, the cytotoxicity at 10 µM is -10.4%.

As to `COc1ccc(-n2ccc(C(=O)N3CCN(C)CC3C)n2)cc1` (stereo unspecified), the cytotoxicity at 10 µM was -11.2%.

With `COCCC(=O)N1CC[C@@H](N2CCN(C)CC2)[C@@H]1Cc1ccccc1`, the cytotoxicity at 10 µM was determined as 7.7%.

In the case of `COc1ccc(C2CCCN2C(=O)NCCn2ccnc2)cc1` (stereo unspecified), the cytotoxicity at 10 µM was -9.13%.

Consider `COCCN1CCCC(Cc2cnc(-c3c(C)nn(C)c3C)cn2)C1` (stereo unspecified), for which the cytotoxicity at 10 µM was -2.56%.

`CCc1nc2n(n1)CC(Nc1cc(C)nc3ncnn13)CC2` (stereo unspecified): the cytotoxicity at 10 µM is -9.91%.

Consider `CC1(C)CCN(S(=O)(=O)N2CCCC(c3cccc(C(=O)O)c3)C2)CC1` (stereo unspecified), for which the cytotoxicity at 10 µM was -0.879%.

`Cc1cc(CC(C)NC(=O)c2n[nH]c3c2CCC3)n[nH]1` (stereo unspecified): the cytotoxicity at 10 µM is -144%.

Consider `CN1CCC2(CC1)CN(Cc1ccc(C3CCCCO3)o1)CCCN2C` (stereo unspecified), for which the cytotoxicity at 10 µM was -5.35%.

As for `CS(=O)(=O)CCNC(=O)NCCc1cc2ccccc2o1`, the cytotoxicity at 10 µM turned out to be 2.8%.

Consider `CCN(CC)S(=O)(=O)N1CCCN(CC2CCCO2)CC1` (stereo unspecified), for which the cytotoxicity at 10 µM was found to be 5.69%.

Turning to `Cc1noc(CN2CC=C(c3cnn(C4CCS(=O)(=O)C4)c3)CC2)n1` (stereo unspecified), the cytotoxicity at 10 µM was -0.89%.

For the origin of these results see ChEMBL document CHEMBL4513216, “Probing the Open Global Health Chemical Diversity Library for Multistage-Active Starting Points for Next-Generation Antimalarials” (ACS Infect Dis, 2020).
